Measurements taken from ChEMBL document CHEMBL4011636, “Utilization of an Active Site Mutant Receptor for the Identification of Potent and Selective Atypical 5-HT2C Receptor Agonists” (J Med Chem, 2017).
pEC50: −log10 of the molar value. Active and inactive are the calls of the source.

Key:
[1] = biological target: T1, 5-hydroxytryptamine receptor 2B (Homo sapiens, UniProt P41595); assay: Agonist activity at recombinant human 5-HT2B receptor expressed in HEK293E cells assessed as induction of intracellular Ca2+ levels after 90 secs by Fluo-4-dye based FLIPR assay; assay type: cell-based, HEK293
In short: (§1)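 HEK293E cells stably expressing human receptor (VNV isoform for 5-HT2C; ~400−795 fmol/mg protein), grown in DMEM with 10% dialyzed FBS and G418. Cells plated at 20 000/well in serum-free DMEM overnight at 37 °C, then loaded 1 h at room temperature with 5 μM Fluo-4 in HBSS/25 mM HEPES. Eleven compound concentrations added on FLIPR, Ca2+ signal read for 90 s. EC50 from a four-parameter logistic fit, at least triplicate.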

[2] = biological target: 5-hydroxytryptamine receptor 2A (Homo sapiens, UniProt P28223); assay: Agonist activity at recombinant human 5-HT2A receptor expressed in HEK293E cells assessed as induction of intracellular Ca2+ levels after 90 secs by Fluo-4-dye based FLIPR assay; assay type: cell-based, HEK293; in short: as §1
[3] = biological target: T2, 5-hydroxytryptamine receptor 2C (Homo sapiens) (UniProt P28335); assay: Intrinsic activity at recombinant human 5-HT2C receptor expressed in HEK293E cells assessed as induction of intracellular Ca2+ levels after 90 secs by Fluo-4-dye based FLIPR assay relative to serotonin; assay type: functional, cell-based; settings: HEK293
T2 sequence (whole entry): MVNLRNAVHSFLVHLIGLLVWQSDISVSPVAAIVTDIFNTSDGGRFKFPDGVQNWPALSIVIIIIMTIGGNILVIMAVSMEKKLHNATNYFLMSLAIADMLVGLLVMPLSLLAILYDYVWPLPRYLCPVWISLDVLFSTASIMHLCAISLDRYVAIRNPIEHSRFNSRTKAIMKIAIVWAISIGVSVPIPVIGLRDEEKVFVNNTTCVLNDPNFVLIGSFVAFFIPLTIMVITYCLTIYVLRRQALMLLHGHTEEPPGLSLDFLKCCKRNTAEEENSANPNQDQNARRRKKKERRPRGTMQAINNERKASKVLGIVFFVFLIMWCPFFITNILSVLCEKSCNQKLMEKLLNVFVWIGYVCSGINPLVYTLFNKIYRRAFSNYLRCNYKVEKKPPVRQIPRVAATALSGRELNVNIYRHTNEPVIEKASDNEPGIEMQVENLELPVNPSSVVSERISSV
In short: (§2)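 FLIPR Fluo-4 Ca2+ assay in HEK293E cells stably expressing the human receptor (VNV isoform for 5-HT2C), eleven-point concentration series, 90 s read. Response normalized to 3 μM serotonin on the same plate (defined as IA = 1). Intrinsic activity taken from a four-parameter logistic fit.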

[4] = biological target: T3, 5-hydroxytryptamine receptor 2C (Homo sapiens, UniProt P28335); assay: Agonist activity at recombinant human 5-HT2C receptor expressed in HEK293E cells assessed as induction of intracellular Ca2+ levels after 90 secs by Fluo-4-dye based FLIPR assay; assay type: functional, cell-based, HEK293; in short: as §1
T3 sequence (P28335 whole entry): T2 sequence (whole entry)

Rattus norvegicus [5] = assay: Antiobesity activity in ad libitum feeding Sprague-Dawley rat model assessed as reduction in food intake at 30 mg/kg, po administered at 60 mins prior to the onset of the dark cycle followed by incubation for first 8 hrs in light cycle and 12 hrs in dark cycle; assay type: functional; set-up: scale not given: the % may be the effect or the level left
In short: (§3)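 Male Sprague Dawley rats (~225 g; n = 6), trained in operant chambers, dosed orally with compound or vehicle (14% PPG, 1% Tween, 85% water) 60 min before dark onset. Food intake was monitored in individual boxes for 20 h (12 h dark plus first 8 h light). Percent reduction was computed from drug-treated versus vehicle-treated total intake.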

[6] = Metabolic stability in human liver microsomes assessed as parent compound remaining at […] after 10 mins; assay type: ADME, microsome; settings: read-out: Stability
[7] = biological target: T1, 5-hydroxytryptamine receptor 2B; assay: Intrinsic activity at recombinant human 5-HT2B receptor expressed in HEK293E cells assessed as induction of intracellular Ca2+ levels after 90 secs by Fluo-4-dye based FLIPR assay relative to serotonin; assay type: functional, cell-based; settings: HEK293; in short: as §2
[8] = Permeability of compound at pH 5.5 by PAMPA; assay type: physicochemical; settings: read-out: permeability
[9] = Permeability of compound at pH 7.4 by PAMPA; assay type: physicochemical; settings: read-out: permeability
[10] = Permeability across basolateral to apical side in human Caco2 cells; assay type: ADME, cell-based; settings: Caco-2, read-out: permeability
[11] = Permeability across apical to basolateral side in human Caco2 cells; assay type: ADME, cell-based; settings: Caco-2, read-out: permeability
[12] = Efflux ratio of permeability across basolateral to apical side in human Caco2 cells; assay type: ADME, cell-based; settings: Caco-2
[13] = Protein binding in human plasma; assay type: ADME, cell-free; settings: read-out: PPB (converted)
[14] = Protein binding in rat plasma; assay type: ADME, cell-free; settings: read-out: PPB (converted)
[15] = Half life in human microsomes; assay type: ADME, Microsome
[16] = Half life in rat microsomes; assay type: ADME, Microsome
[17] = Plasma concentration in Sprague-Dawley rat at 30 mg/kg, po measured at 3 hrs post dose by LC/MS-MS analysis; assay type: ADME, organism-based
In short: (§4)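 Male rats given 30 mg/kg orally in 0.15% docusate sodium/2% PVP-K/97.85% water. Plasma and brain were sampled at a single time point after dosing. Brain was diluted 1:2 (vol/weight) with water before homogenization (dilution factor 3). Concentrations were measured by LC/MS−MS after acetonitrile protein precipitation. Values are the average of three animals; B/P is the brain to plasma ratio.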

[18] = Drug uptake in Sprague-Dawley rat brain at 30 mg/kg, po measured at 3 hrs post dose by LC/MS-MS analysis; assay type: ADME, organism-based; settings: read-out: Drug uptake; in short: as §4
[19] = Ratio of drug uptake in Sprague-Dawley rat brain to plasma at 30 mg/kg, po measured at 3 hrs post dose by LC/MS-MS analysis; assay type: ADME, organism-based; settings: read-out: BPR; in short: as §4
Rattus norvegicus [20] = assay: Antiobesity activity in ad libitum feeding Sprague-Dawley rat model assessed as reduction in food pellet consumption administered po at 60 mins prior to the onset of the dark cycle followed by incubation for first 8 hrs in light cycle and 12 hrs in dark cycle; assay type: functional, organism-based; in short: as §3
Rattus norvegicus [21] = assay: Antiobesity activity in ad libitum feeding Sprague-Dawley rat model assessed as reduction in food pellet consumption at 3 to 10 mg/kg, po administered at 60 mins prior to the onset of the dark cycle measured at first 4 hrs post last dose; assay type: functional, organism-based
In short: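 Male Sprague Dawley rats (n = 6) dosed orally 60 min before dark onset with 3 or 10 mg/kg, in vehicle of 14% PPG, 1% Tween, 85% water. Food pellet consumption was recorded in operant boxes and compared with vehicle over the first 4 h.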

Rattus norvegicus [22] = assay: Antiobesity activity in ad libitum feeding Sprague-Dawley rat model assessed as reduction in food pellet consumption at 30 mg/kg, po administered at 60 mins prior to the onset of the dark cycle followed by incubation for first 8 hrs in light cycle and 12 hrs in dark cycle; assay type: functional; set-up: scale not given: the % may be the effect or the level left; in short: as §3
Rattus norvegicus [23] = assay: Antiobesity activity in ad libitum feeding Sprague-Dawley rat model assessed as reduction in food intake at 30 mg/kg, po administered at 60 mins prior to the onset of the dark cycle followed by incubation for first 8 hrs in light cycle and 12 hrs in dark cycle in presence of 5-HT2C anatgonist SB-243213; assay type: functional; set-up: scale not given: the % may be the effect or the level left
Rattus norvegicus [24] = assay: Toxicity in ad libitum feeding Sprague-Dawley rat model assessed as effect on locomotor activity at 3 to 30 mg/kg, po administered at 60 mins prior to the onset of the dark cycle followed by incubation for first 8 hrs in light cycle and 12 hrs in dark cycle; assay type: organism-based; settings: in vivo
Rattus norvegicus [25] = assay: Toxicity in ad libitum feeding Sprague-Dawley rat model assessed as reduction in water intake at 3 to 30 mg/kg, po administered at 60 mins prior to the onset of the dark cycle followed by incubation for first 8 hrs in light cycle and 12 hrs in dark cycle; assay type: organism-based; settings: in vivo
[26] = Metabolic stability in rat liver microsomes assessed as parent compound remaining at […] after 10 mins; assay type: ADME, microsome; settings: read-out: Stability
[27] = Plasma concentration in Sprague-Dawley rat at 30 mg/kg, po measured at 7 hrs post dose by LC/MS-MS analysis; assay type: ADME, organism-based; in short: as §4
[28] = Drug uptake in Sprague-Dawley rat brain at 30 mg/kg, po measured at 7 hrs post dose by LC/MS-MS analysis; assay type: ADME, organism-based; settings: read-out: Drug uptake; in short: as §4
[29] = Ratio of drug uptake in Sprague-Dawley rat brain to plasma at 30 mg/kg, po measured at 7 hrs post dose by LC/MS-MS analysis; assay type: ADME, organism-based; settings: read-out: BPR; in short: as §4
[30] = Plasma concentration in Sprague-Dawley rat at 1 mg/kg, iv measured at 1 hr post dose by LC/MS-MS analysis; assay type: ADME, organism-based
[31] = Ratio of drug uptake in Sprague-Dawley rat brain to plasma at 1 mg/kg, iv measured at 1 hr post dose by LC/MS-MS analysis; assay type: ADME, organism-based; settings: read-out: BPR
[32] = Substrate activity at rat P-gp; assay type: ADME
[33] = Substrate activity at human P-gp; assay type: ADME
[34] = Drug uptake in Sprague-Dawley rat brain at 1 mg/kg, iv measured at 1 hr post dose by LC/MS-MS analysis

T1 sequence (P41595 whole entry, canonical isoform): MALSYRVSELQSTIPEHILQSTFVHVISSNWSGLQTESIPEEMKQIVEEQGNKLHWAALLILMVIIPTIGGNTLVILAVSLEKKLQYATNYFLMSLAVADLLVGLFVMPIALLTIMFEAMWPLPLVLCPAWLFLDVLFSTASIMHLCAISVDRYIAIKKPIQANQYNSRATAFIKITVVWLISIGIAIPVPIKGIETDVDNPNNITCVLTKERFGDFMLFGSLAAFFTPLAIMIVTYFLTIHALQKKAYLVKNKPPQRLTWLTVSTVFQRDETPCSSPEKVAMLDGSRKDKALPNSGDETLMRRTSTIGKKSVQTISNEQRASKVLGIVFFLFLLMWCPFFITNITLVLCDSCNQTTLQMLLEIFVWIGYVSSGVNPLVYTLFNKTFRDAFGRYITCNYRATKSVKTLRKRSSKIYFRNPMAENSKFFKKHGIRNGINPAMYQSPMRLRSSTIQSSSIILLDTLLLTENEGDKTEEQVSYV
5-hydroxytryptamine receptor 2A, sequence (P28223 whole entry): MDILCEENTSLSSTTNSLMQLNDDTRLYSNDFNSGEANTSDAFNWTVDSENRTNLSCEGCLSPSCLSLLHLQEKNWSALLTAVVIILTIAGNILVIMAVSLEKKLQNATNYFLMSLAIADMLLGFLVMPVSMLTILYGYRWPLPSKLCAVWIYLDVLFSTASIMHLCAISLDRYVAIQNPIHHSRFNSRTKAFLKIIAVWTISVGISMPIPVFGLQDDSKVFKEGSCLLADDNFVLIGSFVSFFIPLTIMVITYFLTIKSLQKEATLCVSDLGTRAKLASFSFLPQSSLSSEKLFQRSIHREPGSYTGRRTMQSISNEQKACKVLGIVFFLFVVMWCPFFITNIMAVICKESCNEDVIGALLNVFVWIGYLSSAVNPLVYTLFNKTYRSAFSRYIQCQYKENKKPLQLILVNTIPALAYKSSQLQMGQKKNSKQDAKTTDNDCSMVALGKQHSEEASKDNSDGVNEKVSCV

| SMILES | pEC50 [1] | pEC50 [2] | Intrinsic activity [3] | pEC50 [4] | remaining at 10 min [6] | Papp [8] | Papp [9] | Papp B→A [10] | Papp A→B [11] | efflux ratio [12] | fraction unbound [13] | fraction unbound [14] | half-life [15] | half-life [16] | further results |
| --- | --- | --- | --- | --- | --- | --- | --- | --- | --- | --- | --- | --- | --- | --- | --- |
| CCn1nc(-c2cccc3cccnc23)cc1-c1ccc(N)nn1 | 7.32 | 6.20 | 0.8 | 8.30 | 61% | 72.7 ×10⁻⁶ cm/s | 88.9 ×10⁻⁶ cm/s | 52.8 ×10⁻⁶ cm/s | 77.7 ×10⁻⁶ cm/s | 0.7 | 0.062 | 0.079 | 16 min | 25 min | Activity (Rattus norvegicus [5]): 38%; Intrinsic activity [7]: 0.2; concentration at 3 h [17]: 7540 nM; concentration at 3 h [18]: 3920 nM; Kp at 3 h [19]: 0.9; Activity (Rattus norvegicus [20]): Dose-dependent effect; Activity (Rattus norvegicus [21]): Active; Activity (Rattus norvegicus [22]): 24%; Activity (Rattus norvegicus [23]): 12%; Activity (Rattus norvegicus [24]): Non-Toxic; Activity (Rattus norvegicus [25]): Non-Toxic |
| Cc1nc(-c2cccc3ccccc23)sc1C(=O)N1CCC(CO)CC1 | < 5.00 | < 5.00 | 1 to 1.1 | 8.22 | 80% | 60.7 ×10⁻⁶ cm/s | 73.9 ×10⁻⁶ cm/s | 17.5 ×10⁻⁶ cm/s | 32.9 ×10⁻⁶ cm/s | 0.5 | 0.005 | 0.004 | 21 min | 6 min | remaining at 10 min [26]: 24%; concentration at 7 h [27]: 736 nM; concentration at 7 h [28]: 35 nM; Kp at 7 h [29]: 0.05; concentration at 1 h [30]: 569 nM; Kp at 1 h [31]: 0.15; Activity [32]: Active; Activity [33]: Not Active; concentration at 1 h [34]: 76 nM |
